# Laboratory results from ChEMBL document CHEMBL3124901, “Inhibitory effect of a callophycin A derivative on iNOS expression via inhibition of Akt in lipopolysaccharide-stimulated RAW 264.7 cells” (2014).
# Activity calls are given as the source filed them. No cut-off for these calls is given here.
# How the values were obtained:
# [1] = test system: RAW264.7; experiment: Inhibition of PI3K/AKT in mouse RAW264.7 cells assessed as inhibition of LPS-induced iNOS protein expression at 25 uM after 20 hrs by Western blot analysis; format: cell-based
# Procedure, shortened: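 Pretreatment with 25 μM or LY294002 (25 μM), then LPS for 20 h; iNOS protein by Western blot.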
# [2] = test system: RAW264.7; experiment: Antiinflammatory activity in LPS-stimulated mouse RAW264.7 cells assessed as inhibition of iNOS protein expression at 50 uM preincubated for 15 mins followed by LPS challenge measured after 20 hrs by Western blot analysis; format: functional, cell-based
SMILES,inhibition [1],inhibition [2]
O=c1cc(N2CCOCC2)oc2c(-c3ccccc3)cccc12,Active,–
O=C(O)[C@@H]1Cc2c([nH]c3ccccc23)CN1Cc1ccc(O)cc1,–,inactive
O=C(O)[C@H]1Cc2c([nH]c3ccccc23)CN1Cc1ccc(O)cc1,–,inactive
